# ChEMBL document CHEMBL1140094, “Novel microtubule-interacting phenoxy pyridine and phenyl sulfanyl pyridine analogues for cancer therapy” (J Med Chem, 2008)
# pIC50: −log10 of the molar value. Activity calls are given as the source filed them. The calls are words filed in the database; no cut-off is given here.
# Experiments:
# [1] = Growth inhibition of human HS766T cells at 1 uM after 96 hrs by MTT assay relative to control; format: functional; conditions: Hs 766, 96 h, values are per cent of control
# Summary of the method: (§1)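 MTT initial screen of Panc1 and HS766T human pancreatic cancer cells at 1 and 10 μM; growth expressed as percent of untreated control with SD.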
# [2] = Growth inhibition of human HS766T cells at 10 uM after 96 hrs by MTT assay relative to control; format: functional; conditions: Hs 766, 96 h, values are per cent of control; summary of the method: as §1
# PANC-1 [3] = test: Growth inhibition of human Panc1 cells at 1 uM after 96 hrs by MTT assay relative to control; format: functional; conditions: PANC-1, 96 h, values are per cent of control; summary of the method: as §1
# PANC-1 [4] = test: Growth inhibition of human Panc1 cells at 10 uM after 96 hrs by MTT assay relative to control; format: functional; conditions: PANC-1, 96 h, values are per cent of control; summary of the method: as §1
# PANC-1 [5] = test: Growth inhibition of human Panc1 cells after 96 hrs by MTT assay relative to control; format: functional, cell-based; conditions: PANC-1, 96 h
# [6] = Inhibition of tubulin polymerization at 4 to 5 uM relative to control
# Summary of the method: (§2)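 Turbidity-monitored tubulin assembly; extent of assembly at 20 min compared with no-compound control.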
# MCF7 [7] = test: Cell cycle arrest in human MCF7 cells assessed as accumulation at G2/M phase at 5 uM after 15 hrs by MPM2 antibody labeling; format: functional
# Summary of the method: (§3)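 MCF7 breast cancer cells treated 15 h at 5 μM; colcemid 0.1 μg/mL (about 0.25 μM) as positive control. Cells harvested and fixed, DNA labeled with propidium iodide, mitotic cells labeled with monoclonal MPM2 (phospho-epitopes at mitosis onset); flow cytometry. PI scans gated M1 G1, M3 S, M2 G2/M; mitotic fold increase versus untreated.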
# MCF7 [8] = test: Cell cycle arrest in human MCF7 cells assessed as accumulation at G2/M phase at 5 uM after 15 hrs by propidium iodide staining; format: functional; summary of the method: as §3
# [9] = Inhibition of tubulin polymerization relative to control; conditions: values are per cent of control; summary of the method: as §2
# [10] = Growth inhibition of human HS766T cells after 96 hrs by MTT assay relative to control; format: functional, cell-based; conditions: Hs 766, 96 h
# SK-OV-3 = test: Cytotoxicity against paclitaxel-resistant human SKOV3 cells after 7 days by MTT assay; format: functional, cell-based
# [11] = Inhibition of tubulin polymerization assessed as effect on maximum propogation rate
# MCF7 [12] = test: Induction of microtubule disassembly in human MCF7 cells assessed as prometaphase cell cycle arrest at 5 uM after 15 hrs by immunofluorescence staining; format: functional, cell-based
# Summary of the method: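 MCF7 cells exposed 15 h to 5 μM compound, colcemid 0.25 μM as positive control, untreated controls. Anti-α-tubulin primary with Alexa-568 secondary, DNA counterstained with DAPI; immunofluorescence microscopy scoring microtubule loss, mitotic stage (prometaphase arrest) and micronuclei in interphase cells.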
# [13] = Inhibition of tubulin polymerization
SMILES,"viability, % of control at 1 µM [1]","viability, % of control at 10 µM [2]","viability, % of control at 1 µM (PANC-1 [3])","viability, % of control at 10 µM (PANC-1 [4])",other results
CNC(=O)c1cccc(Sc2ccc(NC(=O)NC(=O)c3cc(OC)cc(OC)c3Cl)cc2)c1,54%,31%,77%,52%,–
O=C(NC(=O)c1ccccc1Cl)Nc1ccc(Sc2cccc(C(=O)NCc3ccccc3)c2)cc1,95%,74%,86%,66%,–
C=CCNC(=O)c1cccc(Sc2ccc(NC(=O)NC(=O)c3ccccc3Cl)cc2)c1,109%,36%,69%,46%,–
CNC(=O)c1cccc(Sc2ccc(NC(=O)NC(=O)c3ccc(OC)c(OC)c3Cl)cc2)c1,30%,21%,35%,33%,pIC50 (PANC-1 [5]): 6.15; inhibition [6]: 50%; Activity (MCF7 [7]): 47.23%; Activity (MCF7 [8]): 75.71%; residual activity [9]: 40%; pIC50 [10]: 6.30; Activity (SK-OV-3): Active; pIC50 [11]: 5.77; Activity (MCF7 [12]): Active
C=CCNC(=O)c1cccc(Sc2ccc(NC(=O)NC(=O)c3cc(OC)cc(OC)c3)cc2)c1,105%,87%,62%,41%,–
COc1cc2c(c(OC)c1OC)-c1ccc(OC)c(=O)cc1[C@@H](NC(C)=O)CC2 [COLCHICINE],–,–,–,–,pIC50 [13]: 5.66
CCCCCCCCCCNC(=O)c1cccc(S(=O)(=O)c2ccc(NC(=O)NC(=O)c3cc(OC)cc(OC)c3)cc2)c1,71%,56%,48%,43%,–
CCCCCCCCCCNC(=O)c1cccc(Sc2ccc(NC(=O)NC(=O)c3ccc(OC)c(OC)c3Cl)cc2)c1,79%,62%,63%,51%,–
CNC(=O)c1cccc(Sc2ccc(NC(=O)NC(=O)c3ccccc3)cc2)c1,77%,26%,65%,41%,–
C=CCNC(=O)c1cccc(Oc2ccc(NC(=O)NC(=O)c3ccccc3Cl)cc2)c1,36%,23%,47%,38%,pIC50 (PANC-1 [5]): 6.10; Activity (MCF7 [7]): 38.29%; Activity (MCF7 [8]): 67.49%; pIC50 [10]: 6.82; pIC50 [11]: 5.40; Activity (MCF7 [12]): Active
C=CCNC(=O)c1cccc(Oc2ccc(NC(=S)NC(=O)c3ccccc3)cc2)c1,88%,73%,97%,68%,–
C=CCNC(=O)c1cccc(Sc2ccc(NC(=O)NC(=O)c3ccc(OC)c(OC)c3Cl)cc2)c1,101%,23%,88%,44%,–
COc1ccc(C(=O)NC(=O)Nc2ccc(Sc3cccc(C(=O)NCc4ccccc4)c3)cc2)c(Cl)c1OC,97%,75%,89%,51%,–
C=CCNC(=O)c1cccc(Oc2ccc(NC(=O)NC(=O)c3ccccc3)cc2)c1,76%,70%,66%,51%,–
CNC(=O)c1cccc(Sc2ccc(NC(=O)NC(=O)c3ccccc3[N+](=O)[O-])cc2)c1,63%,23%,60%,38%,–
C=CCNC(=O)c1cccc(Oc2ccc(NC(=O)NC(=O)c3ccccc3[N+](=O)[O-])cc2)c1,55%,30%,76%,55%,–
CCCCCCCCCCNC(=O)c1cccc(Sc2ccc(NC(=O)NC(=O)c3cc(OC)cc(OC)c3)cc2)c1,77%,66%,74%,58%,–
O=C(NC(=O)c1ccccc1)Nc1ccc(Sc2cccc(C(=O)NCc3ccccc3)c2)cc1,79%,73%,67%,53%,–
C=CCNC(=O)c1cccc(Oc2ccc(NC(=O)NC(=O)c3cc(OC)cc(OC)c3)cc2)c1,107%,64%,58%,68%,–
C=CCNC(=O)c1cccc(Oc2ccc(NC(=O)NC(=O)c3ccc(OC)c(OC)c3Cl)cc2)c1,67%,50%,61%,53%,–
C=CCNC(=O)c1cccc(Sc2ccc(NC(=O)NC(=O)c3ccccc3[N+](=O)[O-])cc2)c1,50%,27%,70%,44%,–
